Source: PubChem
Shown are actives, neighbours in structure and some others; about 3.5% of the full set was active somewhere.
RGS4 block = inhibitors of human RGS4 | 310,000 compounds, 0.45% hits | HEK293 M3R/RGS4 inducible, Fluo-4 calcium flux; stronger effect = higher value; triggered by carbachol at its EC20 | P49798 | AID 463165 | B-score at 10 µM;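 active = B-score, a plate-corrected calcium signal, over three deviations above library mean, with baseline fluorescence within five deviations of library mean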;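 also: RGS4 expression induced by doxycycline in cells with stable M3 receptor; B-score is computed from the integrated fluorescence ratio over baseline after carbachol; higher B-score means a larger calcium signal and so more RGS4 inhibition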
Target sequence (P49798 whole entry, looked up): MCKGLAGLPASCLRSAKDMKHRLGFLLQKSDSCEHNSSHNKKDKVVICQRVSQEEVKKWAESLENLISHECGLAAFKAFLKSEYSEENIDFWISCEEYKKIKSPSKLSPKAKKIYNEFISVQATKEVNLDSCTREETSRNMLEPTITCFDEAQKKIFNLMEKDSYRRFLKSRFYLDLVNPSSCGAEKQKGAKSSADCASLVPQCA
MrgX1 antag = human MrgX1 receptor antagonism, primary screen. MRGX1-HEK293 calcium flux, Fluo-4, BAM8-22 antagonism; stronger effect = lower value. 310,000 compounds, 1.3% hits. B-score at 10 µM. Q96LB2;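 active = calcium-response B-score plate-corrected more than 3 library SD below zero, starting fluorescence within 5 deviations, no agonist response on first addition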;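 also: peak minus trough fluorescence over baseline after final BAM8-22 challenge near maximal dose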
Target sequence (Q96LB2 whole entry, looked up): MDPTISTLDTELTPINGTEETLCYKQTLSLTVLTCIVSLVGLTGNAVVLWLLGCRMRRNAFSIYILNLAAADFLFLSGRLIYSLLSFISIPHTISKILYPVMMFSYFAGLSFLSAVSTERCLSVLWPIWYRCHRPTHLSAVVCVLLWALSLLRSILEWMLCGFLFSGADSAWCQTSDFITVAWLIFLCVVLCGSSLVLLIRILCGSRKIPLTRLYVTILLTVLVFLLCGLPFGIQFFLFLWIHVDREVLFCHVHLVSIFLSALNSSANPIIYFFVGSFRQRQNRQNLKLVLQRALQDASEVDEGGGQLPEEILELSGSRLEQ
MrgX1 ag = activates human MrgX1 receptor signaling. Q96LB2. B-score at 10 µM. 310,000 compounds, 0.44% hits. MrgX1-HEK293 cells, Fluo-4 calcium fluorescence, agonist mode; stronger effect = higher value. AID 588627;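 active = calcium response B-score plate-corrected fluorescence ratio at least 3 library SD, with starting fluorescence B-score inside 5 SD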
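Assay system: stable human MrgX1 HEK293 cell line. Quantity: 15,000 cells per well. Schedule: cells plated overnight, dye loaded 0.5 h 37 °C, 0.5 h room temperature. Detection: Fluo-4 NW calcium-flux fluorescence, kinetic read. Read-out basis: peak-minus-minimum fluorescence over baseline, converted to B scores. Control set: positive and negative control wells on each plate.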
RGS4 pot = RGS4 potentiation or activation | HEK293 M3R/inducible RGS4, carbachol calcium flux Fluo4; stronger effect = lower value | B-score at 10 µM | 310,000 compounds, 0.92% hits | AID 463111;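 active = B-score of the integrated calcium signal more than 4 SD below the library mean, with starting fluorescence not abnormally high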;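 also: negative B-score means reduced calcium response which marks RGS4 activation or potentiation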
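Assay system: HEK293 FlpIn-TREx cells, stable M3R, doxycycline-inducible RGS4 / Probe or stimulus: carbachol, ECmax concentration / Times: overnight RGS4 induction, 30 min dye load 37 °C, 20 min compound RT / Signal: kinetic calcium fluorescence imaging with Fluo4-AM dye, 2 µM / Measure: Agonist-evoked peak-minus-minimum fluorescence over baseline, integrated ratio, B score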
MrgX1 allo act = allosterically activates human MrgX1 receptor signaling | B-score at 10 µM | 310,000 compounds, 0.63% hits | MrgX1-HEK293, Fluo-4 calcium flux, FDSS; stronger effect = higher value | AID 588675 | Q96LB2;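 active = plate-corrected calcium response at least 3 library SD above typical, normal starting fluorescence, not activating the receptor alone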;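 also: compound read alongside a low EC10 to EC30 dose of BAM8-22 agonist; peak minus trough fluorescence over baseline measured at the second addition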
RGS4 act valid = confirmation of RGS4 activators; 1,100 compounds, 89% hits; AID 602282; inhibition, % at 10 µM; HEK293 M3R/RGS4 inducible, carbachol calcium flux Fluo4; shares compounds with RGS4 pot;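 active = inhibition above 3 SD of the buffer control wells, cut at about 41% in these data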;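 also: signal is the integrated peak-minus-minimum Fluo4 fluorescence over baseline ratio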
RGS4 act ctr = counter-screen for RGS4 activators: effect in non-induced cells | AID 602283 | 1,100 compounds, 82% hits | inhibition, % at 10 µM | shares compounds with RGS4 pot | HEK293 M3R non-induced RGS4, Fluo4 calcium flux; after carbachol challenge at its EC90;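 active = inhibition exceeding 3 SD of buffer-only control wells, cut at about 26% in these data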;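 also: percent drop in integrated peak-minus-baseline over baseline Fluo4 ratio after carbachol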
RGS4 block valid = RGS4 inhibitor validation | shares compounds with RGS4 block | HEK293 M3R/RGS4, carbachol calcium Fluo-4 fluorescence; carbachol added at its EC20; 0 = buffer wells, 100 = carbachol control | calcium response, % at 10 µM | 1,700 compounds, 65% hits | AID 492999;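 active = duplicate-averaged calcium response above the buffer-only control mean plus 5 SD of those controls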;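 also: integrated fluorescence ratio F max minus min over baseline F0; higher response in RGS4-induced cells means RGS4 inhibition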
M3R Ca ctr = counter-screen for RGS4 inhibitors: effect in non-induced cells | shares compounds with RGS4 block | HEK293 M3R non-induced, carbachol calcium Fluo-4; submaximal (EC20) carbachol stimulus; buffer wells 0%, carbachol control wells 100% | activity (percent), % at 10 µM | 1,900 compounds, 20% hits; call rule not given here;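 also: RGS4 induction absent so cells express M3R without RGS4; higher means more calcium signal and flags a non-specific hit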
M3R basal Ca ctr = second counter-screen for RGS4 inhibitors: non-induced cells without carbachol; shares compounds with RGS4 block; HEK293 M3R/RGS4 non-induced, Fluo-4 calcium, no carbachol; normalised: buffer wells 0%, carbachol wells 100%; calcium response (agonist-mode artifact), % at 10 µM; 1,900 compounds, 22% hits; AID 493001;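 active = duplicate-averaged calcium rise in uninduced cells above buffer wells' mean plus 5 SD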
MrgX1 ag reconf = confirmation of human MrgX1 receptor agonists | shares compounds with MrgX1 ag | AID 602412 | MrgX1-HEK293, Fluo-4 calcium fluorescence, FDSS | 600 compounds, 78% hits | activation, % at 10 µM;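 active = calcium signal rise, corrected for plate position, at least 3 library SD high, with starting brightness within 5 such deviations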
HEK293 Ca flux = MrgX1 antagonist counter-screen hit in parental HEK293 cells; shares compounds with MrgX1 antag; Fluo-4 calcium fluorescence, FDSS; fluorescence ratio F(max-min)/F0 at 10 µM; 4,000 compounds, 2% hits;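 active = duplicate-averaged calcium fluorescence ratio at least three times the standard deviation of buffer wells, a nonspecific response in parental cells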
HEK293 Ca counter = counter-screen for MrgX1 allosteric activators: effect in parental HEK293 cells; shares compounds with MrgX1 antag; parental HEK293 calcium flux, Fluo-4 fluorescence ratio; stronger effect = higher value; fluorescence ratio F(max-min)/F0 at 10 µM; 4,000 compounds, 0.4% hits;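 active = calcium fluorescence ratio, averaged over duplicates, at least 3 SD of the buffer-well ratio, meaning a nonspecific response in receptor-free cells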;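 also: untransfected parental HEK293 lacking MrgX1 used as counterscreen for MrgX1 allosteric activators; fluorescence change taken during the second addition on a kinetic imager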
HEK293 Ca cntr2 = MrgX1 activator counter-screen hit in parental HEK293 cells | shares compounds with MrgX1 antag | Fluo-4 calcium fluorescence (FDSS); stronger effect = higher value | fluorescence ratio F(max-min)/F0 at 10 µM | 4,000 compounds, 8.7% hits | AID 624115;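 active = calcium fluorescence ratio at least three times the spread of buffer wells, meaning a non-specific response in parental cells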
Active calls of the source: *.

`NC1=NC[C@@H](Cc2ccc(O)cc2)N1CCc1cccc(F)c1` gave RGS4 block inactive, MrgX1 antag inactive, MrgX1 ag 31*, RGS4 pot inactive, MrgX1 allo act inactive, MrgX1 ag reconf 171%*, HEK293 Ca flux inactive, HEK293 Ca counter inactive and HEK293 Ca cntr2 inactive.
For Cc1ccc(/C=C/C(=O)c2ccccc(=O)c2O)c(C)c1 the results were RGS4 block inactive, MrgX1 antag inactive, MrgX1 ag inactive, RGS4 pot inactive, MrgX1 allo act inactive, M3R Ca ctr inactive and M3R basal Ca ctr 34%*.
For C=CCN1C(=O)/C(=C/c2ccc(-c3ccc(F)cc3)o2)SC1=S the results were RGS4 block 14*, MrgX1 antag -5.6*, MrgX1 ag inactive, RGS4 pot inactive, MrgX1 allo act inactive, RGS4 block valid 34%*, M3R Ca ctr inactive and M3R basal Ca ctr 60%*.
Screening CCOc1ccc2nc(NC(=O)Nc3cccs3)sc2c1 returned RGS4 block inactive, MrgX1 antag inactive, MrgX1 ag inactive, RGS4 pot inactive and MrgX1 allo act inactive.
CC1(C)CC(=O)C2=C(C1)Nc1ccccc1NC2 was read as RGS4 block inactive, MrgX1 antag inactive, MrgX1 ag 34*, RGS4 pot -7.9*, MrgX1 allo act inactive, RGS4 act valid 0, RGS4 act ctr 0, MrgX1 ag reconf inactive, HEK293 Ca flux inactive, HEK293 Ca counter inactive and HEK293 Ca cntr2 inactive.
For CCCCC1CCC(C(=O)NCC(c2ccco2)N2CCOCC2)CC1 (configuration not stated) the results were RGS4 block inactive, MrgX1 antag inactive, MrgX1 ag inactive, RGS4 pot inactive and MrgX1 allo act inactive.
`CC1(C)Cc2c(sc(NC(=O)C(=O)N3CCOCC3)c2C(N)=O)CO1` gave RGS4 block inactive, MrgX1 antag inactive, MrgX1 ag inactive, RGS4 pot inactive and MrgX1 allo act inactive.
Cc1ccc(NC(=O)c2c(C)nc(Nc3nc4ccccc4o3)nc2C)cc1 was read as RGS4 block inactive, MrgX1 antag inactive, MrgX1 ag inactive, RGS4 pot inactive, MrgX1 allo act inactive, M3R Ca ctr inactive and M3R basal Ca ctr inactive.
Screening Cc1cc(C)nc(/N=C(\N)Nc2ccc(OCc3ccccc3)cc2)n1 returned RGS4 block inactive, MrgX1 antag inactive, MrgX1 ag 161*, RGS4 pot -10*, MrgX1 allo act inactive, RGS4 act valid 87*, RGS4 act ctr 62*, MrgX1 ag reconf 590%*, HEK293 Ca flux inactive, HEK293 Ca counter inactive and HEK293 Ca cntr2 128*.
